The values that follow come from ChEMBL document CHEMBL4033772, “New Class of Antitrypanosomal Agents Based on Imidazopyridines” (ACS Med Chem Lett, 2017).

Values after ≈ are worked out from the molar mass of the structure shown. Active and inactive are the calls of the source. The rule behind the calls is not given here. A value given as a limit tells only on which side of the number the result lay.

Series [1] is described as follows: Cmax in Swiss Webster mouse at 50 mg/kg, po by LC-MS/MS analysis. The series is classed as ADME, organism-based. More on the design: dose 50 mg/kg, route oral. The settings on record: in vivo. The essentials:
(§1)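 Oral single dose of 50 mg/kg to mice (n=3). Blood sampled at time points up to 24 h. Cmax and AUC reported as average ± SEM.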

A short description of series [2]: Plasma concentration in Swiss Webster mouse at 5 mg/kg, ip after 1 hr by LC-MS/MS analysis. The series is classed as ADME, organism-based. The essentials:
(§2)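 Mice in groups of three got a single 5 mg/kg ip dose. Animals were sacrificed 1 h postdose, and brain and plasma were collected for analysis. Brain:plasma ratio was calculated from the mean concentrations.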

A short description of series [3]: Cytotoxicity against human CRL8155 cells after 48 hrs by Alamar Blue-based assay. In kind it is cell-based. The settings on record: CRL8155, 48 h. The essentials:
(§3)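 Cytotoxicity tested against human lymphoblasts CRL-8155 and hepatocytes HepG2. Highest concentration tested was 50 µM.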
In general terms: Resazurin is reduced to fluorescent resorufin, in cell work by metabolically active cells.

Series [4] relates to Trypanosoma brucei brucei. The series can be described thus: Antitrypanosomal activity against Trypanosoma brucei brucei BF427 after 48 hrs by Alamar Blue-based assay. As to conditions: BF427, 48 h. The series is classed as functional.
Another series deals with Mus musculus. The series can be described thus: Toxicity in BALB/c mouse infected with bioluminescent PpyRE9h expressing Trypanosoma cruzi Tulahuen […] at 50 mg/kg, po twice daily for 5 days measured after 6 weeks. The series is classed as organism-based. The settings on record: in vivo, 1008 h. The essentials:
(§4)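 Balb/c mice infected SC on day 0 with 2x10^4 T. cruzi Tulahuen trypomastigotes expressing red-shifted luciferase (PpyRE9h). Oral dosing at 50 mg/kg twice daily on days 7-11 post-infection. D-luciferin (120 mg/kg) injected SC, mice anesthetized and imaged by IVIS 10-15 min later, at time points out to 42 days. Mice observed for toxicity.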

Series [5] in a line: Protein binding in Swiss Webster mouse plasma assessed as drug recovery at 2 uM by LC-MS/MS analysis. In kind it is ADME, cell-free. As to conditions: read-out: Drug recovery. The essentials:
(§5)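 Plasma protein binding measured in 100% mouse plasma, giving % recovery and % fraction unbound. Propranolol control included in every experiment.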

Series [6] can be described thus: Half life in mouse liver microsomes by LC-MS/MS method. In kind it is ADME, microsome. The essentials:
(§6)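 Incubation with mouse liver microsomes, run in duplicate. Testosterone and dextromethorphan included as controls in each assay.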
Background: Microsomes from liver hold many membrane-bound enzymes, among them those of drug oxidation.

For the next series, the system named is Liver. The series can be described thus: Stability of the compound in mouse liver microsomes assessed as compound remaining by LC-MS/MS method. In kind it is ADME, microsome. The essentials: as §6
A short description of series [7]: Plasma concentration in BALB/c mouse subcutaneously infected with bioluminescent PpyRE9h expressing Trypanosoma cruzi Tulahuen […] at 50 mg/kg, po twice daily measured 1 hr post seventh dose. The series is classed as ADME, organism-based. The essentials: (§7)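 Infected Balb/c mice on the twice-daily 50 mg/kg oral regimen. Tail blood collected at the 7th dose, immediately before and 1 h and 6 h after administration (n=3).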

Series [8] in a line: Plasma concentration in BALB/c mouse subcutaneously infected with bioluminescent PpyRE9h expressing Trypanosoma cruzi Tulahuen […] at 50 mg/kg, po twice daily measured immediately before seventh dose.
A further series deals with HepG2. The experiment in a line: Cytotoxicity against human HepG2 cells after 48 hrs by Alamar Blue-based assay. The series is classed as cell-based. The settings on record: HepG2, 48 h. The essentials: as §3
Series [9] in a line: Fraction unbound in Swiss Webster mouse plasma at 2 uM by LC-MS/MS analysis. In kind it is ADME, cell-free. The essentials:
as §5

Series [10] can be described thus: Solubility of the compound in HCl at pH 2.0 at 50 uM after overnight incubation by LC-MS/MS method. The series is classed as physicochemical. The essentials:
(§8)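 Solubility measured at pH 7.4, 6.5 and 2.0.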

A short description of series [11]: AUC in Swiss Webster mouse at 50 mg/kg, po by LC-MS/MS analysis. In kind it is ADME, organism-based. As to conditions: in vivo. The essentials:
as §1

Series [12] is described as follows: Ratio of drug level in Swiss Webster mouse brain to plasma at 5 mg/kg, ip measured after 1 hr by LC-MS/MS analysis. The series is classed as ADME, organism-based. The settings on record: read-out: BPR. The essentials:
as §2

Series [13] concerns Trypanosoma cruzi. The experiment in a line: Antitrypanosomal activity against Trypanosoma cruzi Tulahuen amastigotes infected in mouse 3T3 cells after 6 days by beta galactosidase reporter asay. As to conditions: NIH3T3, 144 h. The series is classed as functional, cell-based.
The nature of series [14]: Solubility of the compound in PBS at pH 6.5 at 50 uM after overnight incubation by LC-MS/MS method. In kind it is physicochemical. The essentials:
as §8

For series [15], the system named is Trypanosoma cruzi. The series can be described thus: Antitrypanosomal activity against bioluminescent PpyRE9h expressing Trypanosoma cruzi Tulahuen […] infected subcutaneously in BALB/c mouse assessed as suppression of Trypanosoma cruzi infection at 50 mg/kg, po twice daily for 5 days measured after 6 weeks by IVIS imaging analysis. The series is classed as functional, organism-based. The essentials: as §4

A short description of series [16]: Solubility of the compound in PBS at pH 7.4 at 50 uM after overnight incubation by LC-MS/MS method. The series is classed as physicochemical. The essentials:
as §8

A short description of series [17]: Drug level in Swiss Webster mouse brain at 5 mg/kg, ip after 1 hr by LC-MS/MS analysis. In kind it is ADME, organism-based. The settings on record: read-out: Drug uptake. The essentials: as §2
The nature of series [18]: Plasma concentration in BALB/c mouse subcutaneously infected with bioluminescent PpyRE9h expressing Trypanosoma cruzi Tulahuen tryptomastigotes at 50 mg/kg, po twice daily measured 6 hrs post seventh dose. In kind it is ADME, organism-based. The essentials: as §7
Series [19] is described as follows: Selectivity ratio of EC50 for Trypanosoma cruzi Tulahuen amastigotes to EC50 for Trypanosoma brucei brucei BF427. The series is classed as functional.
Series [20] deals with Trypanosoma cruzi. The experiment in a line: Antitrypanosomal activity against bioluminescent PpyRE9h expressing Trypanosoma cruzi Tulahuen […] infected subcutaneously in BALB/c mouse assessed as suppression of Trypanosoma cruzi infection at 100 mg/kg, po qd administered for 5 days measured after 6 weeks by IVIS imaging analysis. In kind it is functional, organism-based.

For orientation: Cmax means the highest concentration seen after dosing. In general, EC50 refers to the concentration at which the effect is half-maximal. High values mean a need for much substance, low ones an effect from little substance. In general, EC90 refers to the concentration needed for an effect of 90%. Read a high EC90 as weaker potency. Broadly, the half-life is how long it takes for the measured level to halve. The low end stands for fast loss, the high end for slow loss. A word on the fraction unbound: it is free concentration divided by total concentration. A high value points to much free substance. In general, solubility refers to the concentration that dissolves in the medium under given conditions. A lower solubility goes with a poorly soluble substance. As a reminder, the AUC is concentration integrated over time. For the compound `O=C(Nc1cc2nc(-c3ccc(F)c(F)c3)cn2cn1)N1CC[C@H](F)C1`, the Cmax in [1] turned out to be 5.7 µM. Also, the concentration at 1 h is 1.31 µM in series [2], 9 µM in [7] and 1120 nM in series [17]. Besides, the half-maximal effective concentration (EC50) in [3] was above 50 µM; in [4], 20 nM; with HepG2, above 50 µM; with Trypanosoma cruzi [13], 90 nM. Also, the EC90 in series [4] is 50 nM; with Trypanosoma cruzi [13] it was 150 nM. In the series with Mus musculus, the Activity entry is “Non-Toxic”. For the same compound, in [5], the recovery at 2 µM was found to be 56.1%. The half-life in [6] is above 60 min. For the same compound, in the series with Liver, the Stability came to 96%. The concentration at 0 hr in [8] turned out to be 4.8 µM. In series [9], the fraction unbound at 2 µM stood at 0.099. Besides, the values for the solubility at 50 µM in [10], in series [14] and in [16] were 1.6 µM (≈ 0.578 µg/mL), 2.4 µM (≈ 0.867 µg/mL) and 2.1 µM (≈ 0.759 µg/mL), respectively. In series [11], the AUC is 59.8 µM·h. In addition, the Kp at 1 h in series [12] was determined as 0.856. Besides, the result in the series with Trypanosoma cruzi [15] was Active. The same compound had a concentration at 6 h in series [18] of 5.8 µM.
Consider `O=C(Nc1ccn2cc(-c3ccc(F)c(F)c3)nc2c1)N1CCCC1`, for which the EC50 in [3] is above 50 µM; in [4], 320 nM; in the series with HepG2, above 50 µM; in the series on Trypanosoma cruzi [13], 2240 nM. Also, the concentration for an effect of 90% (EC90) came to 730 nM in [4] and 2570 nM in the series on Trypanosoma cruzi [13]. For the same compound, the Ratio EC50 in series [19] was 7.
Consider `O=C(Nc1ccn2cc(-c3ccc(F)c(F)c3)nc2c1)N1CC[C@H](F)C1`, for which the concentration at 1 h amounted to 4.84 µM in series [2] and 550 nM in series [17]. Further, the EC50 was 35.3 µM in series [3], 160 nM in [4], above 50 µM with HepG2 and 390 nM with Trypanosoma cruzi [13]. Further, the EC90 in series [4] was found to be 310 nM; in the series on Trypanosoma cruzi [13] it was 600 nM. The recovery at 2 µM in series [5] worked out at 64.5%. Also, the half-life in [6] is above 60 min. Also, the Stability in the series on Liver worked out at 100%. Also, the free fraction (fraction unbound) at 2 µM in series [9] amounted to 0.04. Moreover, the solubility at 50 µM in [10] was determined as 45.9 µM (≈ 16.5 µg/mL); in [14], 49.9 µM (≈ 18 µg/mL); in series [16], 32.8 µM (≈ 11.8 µg/mL). In addition, the Kp at 1 h in [12] amounted to 0.114.
Take `O=C(Cn1ccnc1[N+](=O)[O-])NCc1ccccc1` [BENZNIDAZOLE]: the outcome in the series on Trypanosoma cruzi [20] was Active. In the series with Trypanosoma cruzi [13], the EC50 is 690 nM and the EC90 stood at 1360 nM.
